# In the library only some 4.3% were active in any assay of this set; here they are far more common.
# RBBP9 inh = human RBBP9 inhibitors, primary screen, biochemical, fluorescence polarization, FP-Rh probe, HTS | actives 0.2% (n = 220,000) | AID 1515, 2009 | Serine hydrolase RBBP9 (Homo sapiens), O75884 | inhibition, % at 7.94 µM | recombinant RBBP9;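 active = inhibition above the campaign mean of all tested compounds plus 3 SD, cut at about 14% in these data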;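 also: plate controls were DMSO wells with RBBP9 for no effect and wells lacking RBBP9 protein for full effect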
# Target sequence (O75884 whole entry, looked up): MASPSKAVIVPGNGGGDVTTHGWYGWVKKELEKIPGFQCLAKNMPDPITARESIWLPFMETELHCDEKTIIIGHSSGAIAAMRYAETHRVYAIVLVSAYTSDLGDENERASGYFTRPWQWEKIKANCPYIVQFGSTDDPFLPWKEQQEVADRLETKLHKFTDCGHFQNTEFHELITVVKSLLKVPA
#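 Assay system: recombinant human RBBP9; Reagent: Serine-hydrolase probe FP-Rh, 375 nM pre-mixing; Doses: 7.94 µM single dose, 0.794% DMSO; Incubation: 30 min then 45 min, 25 °C; Detection: fluorescence polarization (mP), excitation 525 nm, emission 598 nm; Evaluation: percent inhibition from mP, scaled between DMSO and no-protein wells.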
# Rin1 Abl inh = inhibitors of Rin1-Abl protein binding, primary screen, biochemical, TR-FRET | Tyrosine-protein kinase ABL1 (Homo sapiens) + Ras and Rab interactor 1 (Homo sapiens), … | inhibition, % at 7.35 µM | actives 0.4% (n = 360,000) | AID 588664, 2011; in the data active = inhibition above about 5%, passing the limit was not always enough
# ALR inh = inhibitors of human ALR sulfhydryl oxidase, primary screen, biochemical, H2O2 detection, HRP-luminol luminescence, single point; AID 485317, 2010; FAD-linked sulfhydryl oxidase ALR (Homo sapiens), P55789; actives 3.8% (n = 290,000); purified ALR, DTT oxidation; inhibition, % (concentration not given with the values);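 active = mean replicate inhibition above about 79%, with every replicate also reaching it, limit read from the data; inconclusive = only one of the two criteria met; inactive = mean below limit and not every replicate reaching it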
# UBC13 polyUb = UBC13 polyubiquitin chain formation inhibitors, primary screen, biochemical, TR-FRET, uHTS; actives 0.47% (n = 330,000); Ubiquitin-conjugating enzyme E2 N (Homo sapiens), P61088; AID 485273, 2010; inhibition, % at 20 µM; in the data active = inhibition above about 45%, passing the limit was not always enough; inconclusive = no clear call, values can overlap the other calls
# Target sequence (P61088 whole entry, looked up): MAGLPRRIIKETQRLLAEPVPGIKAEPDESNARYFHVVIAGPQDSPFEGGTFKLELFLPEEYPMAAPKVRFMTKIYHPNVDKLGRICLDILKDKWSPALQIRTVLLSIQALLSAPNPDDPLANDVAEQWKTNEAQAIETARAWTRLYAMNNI
# UBC9 SUMO inh = inhibitors of in vitro SUMOylation cascade, primary screen, biochemical, HTRF, uHTS; AID 2006, 2009; SUMO-conjugating enzyme UBC9 (Homo sapiens), P63279; inhibition, % at 35 µM; actives 0.36% (n = 290,000); HTRF SUMOylation assay, SAE1/SAE2 + UBC9; in the data active = inhibition above about 50%, passing the limit was not always enough; inconclusive = no clear call, values can overlap the other calls
# Target sequence (P63279 whole entry, looked up): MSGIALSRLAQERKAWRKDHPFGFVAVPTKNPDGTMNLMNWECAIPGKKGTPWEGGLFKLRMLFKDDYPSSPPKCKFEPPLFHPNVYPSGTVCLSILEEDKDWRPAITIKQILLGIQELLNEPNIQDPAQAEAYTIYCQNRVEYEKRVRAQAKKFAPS
# PREPL inh = PREPL enzyme inhibitors, primary screen, biochemical, fluorescence polarization | Prolyl endopeptidase-like (Homo sapiens), Q4J6C6 | inhibition, % at 5.96 µM | actives 0.68% (n = 320,000) | recombinant PREPL, fluorescence polarization activity-based probe | AID 2751, 2010; in the data active = inhibition above about 43%;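 also: 0% = enzyme with DMSO and 100% = wells lacking enzyme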
# * hit, by the source's call; i = inactive; ? = inconclusive; nt = no result given.
SMILES,RBBP9 inh,Rin1 Abl inh,ALR inh,UBC13 polyUb,UBC9 SUMO inh,PREPL inh
CC(C)OC(=O)Cn1nc(C(c2ccccc2)c2ccccc2)oc1=O,nt,-3.6,-27.4,-2.8,-9.3,-9.8
CCC(Sc1nc(-c2ccccc2)c(-c2ccccc2)[nH]1)C(=O)O (centres undefined),nt,2.4,82.0*,7.9,5.4,1.4
O=c1cc(Cl)[nH]n(-c2ccccc2)c1=O,nt,-1.2,-2.2,1.4,6.0,1.9
CCCCNC(=O)c1cccc(C(=O)NCCCC)c1,-0.7,-1.0,-2.9,14.2,17.0,5.0
Cc1cccc(N2CCN(c3cccc(C)c3)C2c2cccnc2)c1,-8.8,-3.2,95.2*,7.2,-19.0,13.2
C/C(=N\NC(=O)c1ccc(N/N=C(\C)c2ccncc2)cc1)c1ccncc1,-2.4,-1.2,98.2*,-7.5,-0.5,28.7
Cc1ccccc1NC(=O)CNC(=O)c1ccc(C(F)(F)F)cc1,-3.1,0.9,nt,-1.7,8.8,1.5
C=C(C(=O)c1ccccc1)C(C)C(=C)C(=O)c1ccccc1,-2.2,1.9,87.2*,nt,-7.2,-1.9
CC1CN(Cc2c(O)ccc3c(=O)c(-c4ccccc4)coc23)CC(C)O1 (centres undefined),-2.4,0.4,nt,13.6,32.0,8.5
OC[C@H]1O[C@@H](Oc2cc(O)cc(/C=C/c3ccc(O)cc3)c2)[C@H](O)[C@@H](O)[C@@H]1O,3.0,nt,98.8*,nt,9.9,7.5
COCCNC(=O)C(=O)c1cc(C)n(-c2ccc([N+](=O)[O-])cc2)c1C,0.7,-1.4,97.4*,9.9,-1.8,2.6
O=C(NNS(=O)(=O)c1ccc(F)cc1)c1cc2ccccc2cc1O,nt,-2.8,98.4*,7.9,14.7,-16.4
O=C(c1ccc(Br)cc1)N1CCCc2ccccc21,nt,-1.2,0.0,-0.5,18.4,-10.2
COc1cc(OC)c(NS(=O)(=O)c2cc(C(=O)NCCCN3CCOCC3)ccc2C)cc1Cl,nt,-2.8,nt,nt,nt,nt
O=C1c2ccccc2C(=O)N1CC(O)CNc1ccc(Br)cc1 (centres undefined),1.7,0.6,21.0,-3.4,-12.0,15.6
CCOC(=O)c1[nH]c2ccccc2c1N=CN(CC)CC,1.1,-0.5,98.5*,0.9,17.5,2.5
CCOc1cc(/C=C2/C(=O)ON=C2C)ccc1O,nt,1.8,99.3*,-265.1,3.9,6.9
Cn1c(-c2sc(=S)n(-c3ccccc3)c2N)nc2ccccc21,-5.4,3.5,-5.2,10.1,7.1,0.7
CC1CCC(NC(=O)Nc2cccs2)CC1 (centres undefined),-4.0,0.4,98.2*,7.1,7.1,-0.5
Cc1cc(C2C(C#N)=C(N)SC(N)=C2C#N)c(C)s1,-4.3,-30.6,99.1*,?,17.1,6.3
CC1(c2ccccc2)NC(=O)N(CC(=O)NCC2CCCO2)C1=O (centres undefined),nt,0.8,0.9,-7.1,nt,0.4
CCc1ccc(OCCCC(=O)Nc2ccc(S(=O)(=O)Nc3cc(C)nc(C)n3)cc2)cc1,nt,5.2,3.1,-0.5,14.6,-6.0
CC(C)(C)c1ccc(C(=O)CC(Sc2ccc(Cl)cc2)C(=O)O)cc1 (centres undefined),-3.0,4.0,98.0*,-2.3,33.2,-2.7
NC(N)=Nc1cc2ccccc2c2ccccc12,-5.5,nt,35.8,-4.7,86.5*,3.8
CCOC(=O)C1=CCN(S(=O)(=O)c2ccc(C)cc2)C1c1ccc(Cl)cc1 (centres undefined),nt,1.0,nt,nt,nt,nt
SMILES,RBBP9 inh,Rin1 Abl inh,ALR inh,UBC13 polyUb,UBC9 SUMO inh,PREPL inh
Cc1cc(Cl)ccc1OCC(=O)NNC(=O)CCOc1ccccc1,nt,1.2,nt,10.1,nt,-2.7
CCN1CCCc2cc(CN(CCN3CCOCC3)C(=S)Nc3cccc(C)c3)ccc21,5.0,-3.0,95.3*,12.8,11.7,4.4
Nc1ccc2oc(-c3cccs3)nc2c1,-9.7,-2.8,98.2*,6.3,56.0*,7.3
Cc1cc(C(=O)Nc2sc3c(c2C#N)CCCC3)no1,-4.3,0.2,96.8*,-19.0,-7.4,13.9
CC1CC(C)CN(C(=O)CSCC(=O)Nc2nc(-c3cccs3)cs2)C1 (centres undefined),-1.5,0.6,98.6*,4.1,-3.0,26.9
Cc1cc(C)c2c(N)c(S(=O)(=O)Cc3ccccc3)sc2n1,-15.2,-3.5,91.2*,7.1,-2.1,-2.3
COc1cc2c(cc1OC)C(SC)=NC1(CCCC1)C2,-1.8,4.3,-0.9,-1.0,20.5,0.6
Cc1c(N=C2SCC(=O)N2/N=C\c2ccc(Br)cc2)c(=O)n(-c2ccccc2)n1C,-2.8,-0.7,92.3*,-7.3,-6.3,16.3
C#CCOCCOCCOCCNc1nc(N2CCN(C(=O)[C@H](CCCCN)n3cc(CN)nn3)CC2)nc(N2CCN(C(=O)[C@H](CCCCN)n3cc([C@@H](N)CC(N)=O)nn3)CC2)n1,nt,-2.2,nt,nt,nt,nt
COc1cc2c(cc1OC)C(C)=NC1(CCCCC1)C2,7.5,-2.5,-7.5,17.8,59.0*,5.9
CN(C)c1ccc(/C=C/c2cc[n+](C)cc2)cc1,-34.6,-26.5,99.1*,i,-1.6,-77.5
COC(=O)c1ccc(CSc2nnc(-c3ccncc3)o2)cc1,nt,1.1,-11.5,3.5,-5.0,-4.2
Cc1cccc(NC(=O)CSc2nc(C)nc3c2c(=O)n(C)c(=O)n3C)c1,-5.4,1.2,nt,nt,8.8,nt
COc1cccc(NC(=O)CSc2ncnc3c2cnn3Cc2ccccc2)c1,-6.8,-2.6,89.9*,-2.6,6.7,0.1
COc1ccc(Br)cc1/C=N/Nc1cccc(C(=O)O)c1,-9.0,-5.2,nt,-1.5,8.1,1.0
Cc1cc(N2CCOCC2)n2ncc(-c3ccc(Cl)cc3)c2n1,-5.2,-2.0,-2.3,7.3,18.4,7.2
COC(=O)/C=C1/SC(=NC(=O)c2ccc(F)cc2)NC1=O,-5.6,-1.3,3.0,-12.9,1.1,0.6
CCc1ccc2c(c1)NC(=O)C2(C)Cc1ccccc1OC (centres undefined),nt,1.6,nt,nt,nt,nt
CSc1nc(N)c2cn[nH]c2n1,nt,-0.1,nt,nt,nt,nt
CCOc1ccc(NC(=O)CN2C(=O)COc3ccccc32)cc1,nt,-0.3,-3.8,5.1,3.6,15.9
Cc1ccc(NC(=O)CSc2nc(-c3ccco3)nc3cc(=O)[nH]n23)c(Cl)c1,nt,-1.3,98.9*,-19.0,16.4,6.4
CC(C)c1cc(=O)n2c(nc3ccccc32)[nH]1,nt,-0.5,18.4,7.0,28.9,-3.3
O=C1CSC(=NC2CCCCC2)N1,-8.3,-0.4,97.9*,13.2,-5.0,-3.1
COc1cc(OC)c(OC)cc1/C=N/NC(=S)NCCN1CCOCC1,-6.7,-0.7,6.1,14.2,-8.3,15.5

# Assay outcomes: PubChem BioAssay, several laboratories
